The values below come from ChEMBL document CHEMBL1143805, “Synthesis and antimicrobial activities of some novel 1,2,4-triazolo[3,4-b]-1,3,4-thiadiazoles and 1,2,4-triazolo[3,4-b]-1,3,4-thiadiazines carrying thioalkyl and sulphonyl phenoxy moieties” (2007).

≈ marks a conversion by molar mass, not a printed value. Some results are limits rather than exact numbers.

The test system of one experiment is Aspergillus fumigatus. The experiment can be described thus: Antifungal activity against Aspergillus fumigatus NCIM 902. It is filed as functional. Conditions: for MIC: Aspergillus fumigatus, NCIM 902.
For another experiment, the system named is Trichophyton benhamiae. The experiment can be described thus: Antifungal activity against Trichophyton mentagrophytes. It is filed as functional, Arthroderma benhamiae. Conditions: for MIC: Trichophyton benhamiae. The procedure, abridged:
(§1)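 Agar-well diffusion on Sabouraud agar at pH 5.7. Plates were lawned with a saline spore suspension (one loopful in 3 ml), decanted and dried 1 h at 37 °C. Compounds in DMSO went into punched wells, with a DMSO solvent control. Plates were run in triplicate and kept at 37 °C for 3-4 days, with inhibition-zone diameter as read-out.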

The subject of a further experiment is Aspergillus flavus. The experiment can be described thus: Antifungal activity against Aspergillus flavus NCIM 524. It is filed as functional. The note with it: for MIC: Aspergillus flavus, NCIM 524. The method in brief: as §1
A further experiment relates to Escherichia coli. Description: Antibacterial activity against Escherichia coli ATCC 25922. The format is functional. Conditions: for MIC: Escherichia coli, ATCC 25922. The procedure, abridged: (§2)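 MIC by serial dilution in Mueller-Hinton broth tubes, pH adjusted to 5.0 with phosphate buffer. A standardized bacterial suspension was inoculated and incubated 16-18 h at 37 °C, and MIC was read as the lowest concentration with no visible growth. Zones were also measured in agar wells on seeded plates, with compounds in DMSO and a DMSO control, triplicate plates, 37 °C for 3-4 days.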

The test system of a further experiment is Talaromyces marneffei. Description: Antifungal activity against Penicillium marneffei. The format is functional. The note with it: for MIC: Talaromyces marneffei. The procedure, abridged:
as §1

The next experiment deals with Pseudomonas aeruginosa. Description: Antibacterial activity against Pseudomonas aeruginosa ATCC 27853. Conditions: for MIC: Pseudomonas aeruginosa, ATCC 27853. The format is functional. The method in brief:
as §2

The test system of a further experiment is Klebsiella pneumoniae. Description: Antibacterial activity against Klebsiella pneumoniae. The format is functional. Conditions: for MIC: Klebsiella pneumoniae. The procedure, abridged: as §2
The test system of the next experiment is Staphylococcus aureus. The experiment can be described thus: Antibacterial activity against Staphylococcus aureus ATCC 25923. The format is functional. The note with it: for MIC: Staphylococcus aureus, ATCC 25923. The procedure, abridged: as §2

Regarding `COc1ccc(-c2nn3c(COc4ccc(SC)cc4)nnc3s2)cc1`, the “inhibition zone (IZ)” value with Aspergillus fumigatus, in the experiment with Trichophyton benhamiae, in the experiment on Aspergillus flavus, in the experiment with Escherichia coli, with Talaromyces marneffei and in the experiment with Pseudomonas aeruginosa was 16 mm each time. Besides, the “inhibition zone (IZ)” value in the experiment with Klebsiella pneumoniae and in the experiment on Staphylococcus aureus was 16 mm throughout. Further, the minimum inhibitory concentration (MIC) against Aspergillus fumigatus, against Trichophyton benhamiae, with Aspergillus flavus, in the experiment on Escherichia coli, in the experiment with Talaromyces marneffei and against Pseudomonas aeruginosa was 6.25 µg/mL (≈ 16.3 µM) throughout. The MIC in the experiment on Klebsiella pneumoniae and with Staphylococcus aureus was 6.25 µg/mL (≈ 16.3 µM) in each case.

`CCSc1ccc(OCc2nnc3sc(-c4ccccc4Cl)nn23)cc1`: the “inhibition zone (IZ)” value in the experiment with Aspergillus fumigatus, in the experiment on Trichophyton benhamiae, with Aspergillus flavus, with Escherichia coli, in the experiment with Talaromyces marneffei and in the experiment on Pseudomonas aeruginosa was less than 10 mm throughout. In addition, the “inhibition zone (IZ)” value with Klebsiella pneumoniae and in the experiment on Staphylococcus aureus was less than 10 mm each time. Also, the minimum inhibitory concentration (MIC) against Aspergillus fumigatus, against Trichophyton benhamiae, in the experiment on Aspergillus flavus, against Escherichia coli, against Talaromyces marneffei and with Pseudomonas aeruginosa was 25 µg/mL (≈ 62 µM) each time. Besides, the MIC with Klebsiella pneumoniae and against Staphylococcus aureus was 25 µg/mL (≈ 62 µM) each time.

Regarding `CS(=O)(=O)c1ccc(OCc2nnc3n2N=C(c2ccc(Cl)cc2)CS3)cc1`, the “inhibition zone (IZ)” value with Aspergillus fumigatus, with Trichophyton benhamiae, with Aspergillus flavus, in the experiment on Escherichia coli, in the experiment with Talaromyces marneffei and in the experiment on Pseudomonas aeruginosa was less than 10 mm each time. The “inhibition zone (IZ)” value in the experiment on Klebsiella pneumoniae and with Staphylococcus aureus was less than 10 mm each time. Also, the MIC in the experiment with Aspergillus fumigatus, against Trichophyton benhamiae, in the experiment on Aspergillus flavus, against Escherichia coli, against Talaromyces marneffei and with Pseudomonas aeruginosa was 25 µg/mL (≈ 57.5 µM) in each case. For the same compound, the minimal inhibitory concentration (MIC) against Klebsiella pneumoniae and in the experiment with Staphylococcus aureus was 25 µg/mL (≈ 57.5 µM) throughout.

Consider `CCSc1ccc(OCc2nnc3sc(-c4cccc(Cl)c4Cl)nn23)cc1`, for which the “inhibition zone (IZ)” value with Aspergillus fumigatus, in the experiment with Trichophyton benhamiae, in the experiment with Aspergillus flavus, with Escherichia coli, in the experiment on Talaromyces marneffei and in the experiment on Pseudomonas aeruginosa was less than 10 mm throughout. Besides, the “inhibition zone (IZ)” value in the experiment with Klebsiella pneumoniae and in the experiment on Staphylococcus aureus was less than 10 mm in each case. Besides, the minimum inhibitory concentration (MIC) in the experiment on Aspergillus fumigatus, with Trichophyton benhamiae, against Aspergillus flavus, in the experiment with Escherichia coli, against Talaromyces marneffei and in the experiment on Pseudomonas aeruginosa was 25 µg/mL (≈ 57.2 µM) in each case. Also, the MIC with Klebsiella pneumoniae and against Staphylococcus aureus was 25 µg/mL (≈ 57.2 µM) each time.

`CSc1ccc(OCc2nnc3n2N=C(c2ccc(Cl)cc2)CS3)cc1`: the “inhibition zone (IZ)” value in the experiment on Aspergillus fumigatus, with Trichophyton benhamiae, in the experiment on Aspergillus flavus, in the experiment on Escherichia coli, with Talaromyces marneffei and with Pseudomonas aeruginosa was 16 mm throughout. The “inhibition zone (IZ)” value in the experiment with Klebsiella pneumoniae and in the experiment with Staphylococcus aureus was 16 mm each time. Besides, the MIC with Aspergillus fumigatus, against Trichophyton benhamiae, in the experiment with Aspergillus flavus, against Escherichia coli, in the experiment on Talaromyces marneffei and in the experiment with Pseudomonas aeruginosa was 6.25 µg/mL (≈ 15.5 µM) each time. The MIC with Klebsiella pneumoniae and with Staphylococcus aureus was 6.25 µg/mL (≈ 15.5 µM) each time.

Turning to `CS(=O)(=O)c1ccc(OCc2nnc3sc(-c4cccc(Cl)c4)nn23)cc1`, the “inhibition zone (IZ)” value is given as 11 mm with Aspergillus fumigatus; 11 mm in the experiment on Trichophyton benhamiae; 11 mm in the experiment with Aspergillus flavus; 11 mm in the experiment on Escherichia coli; less than 10 mm in the experiment on Talaromyces marneffei; 11 mm in the experiment with Pseudomonas aeruginosa. The “inhibition zone (IZ)” value with Klebsiella pneumoniae and with Staphylococcus aureus was 11 mm each time. Also, the MIC in the experiment with Aspergillus fumigatus was found to be 12.5 µg/mL (≈ 29.7 µM); with Trichophyton benhamiae, 12.5 µg/mL (≈ 29.7 µM); against Aspergillus flavus, 12.5 µg/mL (≈ 29.7 µM); in the experiment with Escherichia coli, 12.5 µg/mL (≈ 29.7 µM); against Talaromyces marneffei it was 25 µg/mL (≈ 59.4 µM); with Pseudomonas aeruginosa, 12.5 µg/mL (≈ 29.7 µM). For the same compound, the MIC against Klebsiella pneumoniae and against Staphylococcus aureus was 12.5 µg/mL (≈ 29.7 µM) each time.

As to `CS(=O)(=O)c1ccc(OCc2nnc3sc(-c4ccccc4)nn23)cc1`, the “inhibition zone (IZ)” value in the experiment with Aspergillus fumigatus is reported as 11 mm; with Trichophyton benhamiae, 11 mm; with Aspergillus flavus, 11 mm; in the experiment with Escherichia coli, 11 mm; in the experiment with Talaromyces marneffei it was less than 10 mm; in the experiment on Pseudomonas aeruginosa it was 11 mm. Besides, the “inhibition zone (IZ)” value with Klebsiella pneumoniae and in the experiment on Staphylococcus aureus was 11 mm throughout. Also, the MIC turned out to be 12.5 µg/mL (≈ 32.3 µM) against Aspergillus fumigatus; 12.5 µg/mL (≈ 32.3 µM) against Trichophyton benhamiae; 12.5 µg/mL (≈ 32.3 µM) in the experiment with Aspergillus flavus; 12.5 µg/mL (≈ 32.3 µM) in the experiment on Escherichia coli; 25 µg/mL (≈ 64.7 µM) in the experiment with Talaromyces marneffei; 12.5 µg/mL (≈ 32.3 µM) in the experiment with Pseudomonas aeruginosa. In addition, the minimum inhibitory concentration (MIC) with Klebsiella pneumoniae and against Staphylococcus aureus was 12.5 µg/mL (≈ 32.3 µM) each time.

The term MIC denotes the least concentration at which growth counts as inhibited. A high value points to weaker potency.
